The nature of data set [1]: (§1) AUC (0 to 8 hrs) in mouse at 1 mg/kg, po administered via cassette dose by LC-MS/MS analysis. As to conditions: in vivo. The format is ADME, organism-based. Also on record: time < 8 hr, dose 1 mg/kg, route oral. The method in brief: (§2)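 Cassette oral dosing of mice at 1 mg/kg. Blood was sampled after dosing and centrifuged to give plasma. Plasma was deproteinized with acetonitrile containing internal standard, centrifuged, diluted with LC mobile phase and centrifuged again for analysis. Values are means of three determinations.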

The nature of data set [2]: Oral bioavailability in mouse at 1 mg/kg administered via cassette dose by LC-MS/MS analysis. The format is ADME, organism-based. As to conditions: in vivo. The method in brief: as §2
Data set [3] has as its system Mus musculus. Kind of data set: Effect on IFNgamma expression in po dosed Balb/c mouse measured after 24 hrs by qRT-PCR analysis. The following applies: in vivo. The format is ADME, organism-based.
Data set [4] in a line: Cmax in Balb/c mouse at 3 mg/kg, po. More on the design: dose 3 mg/kg, route oral. The following applies: in vivo. Type of data set: ADME, organism-based. The method in brief: (§3)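 Male Balb/c mice, 7 weeks old, received intradermal ear injection of recombinant mouse IL-23 (500 ng/10 μL PBS) under isoflurane. Compound was suspended in 0.5% methylcellulose and given orally at 3, 10 or 30 mg/kg, 30 min before and 8 h after IL-23. Plasma concentration was measured in parallel with the PD assay, giving Cmax and […].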

Data set [5] can be described thus: Cmax in Balb/c mouse at 10 mg/kg, po. Type of data set: ADME, organism-based. More on the design: dose 10 mg/kg, route oral. The following applies: in vivo. The method in brief:
as §3

Data set [6] in a line: Cmax in Balb/c mouse at 30 mg/kg, po. The following applies: in vivo. Type of data set: ADME, organism-based. More on the design: dose 30 mg/kg, route oral. An outline of the steps:
as §3

A short description of data set [7]: AUC (0 to 24 hrs) in Balb/c mouse at 3 mg/kg, po. Type of data set: ADME, organism-based. More on the design: dose 3 mg/kg, time < 24 hr, route oral. As to conditions: in vivo. An outline of the steps: (§4)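 Male Balb/c mice, 7 weeks old, received 3, 10 or 30 mg/kg orally as a suspension in 0.5% methylcellulose. Dosing was 30 min before and 8 h after intradermal ear injection of recombinant mouse IL-23 (500 ng in 10 μL PBS). Plasma drug levels were measured alongside this PD study, and AUC was taken over 0–24 h.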

The nature of data set [8]: AUC (0 to 24 hrs) in Balb/c mouse at 10 mg/kg, po. The format is ADME, organism-based. Also on record: time < 24 hr, dose 10 mg/kg, route oral. As to conditions: in vivo. An outline of the steps:
as §4

Data set [9] can be described thus: AUC (0 to 24 hrs) in Balb/c mouse at 30 mg/kg, po. The format is ADME, organism-based. More on the design: time < 24 hr, dose 30 mg/kg, route oral. As to conditions: in vivo. An outline of the steps:
as §4

Data set [10] concerns Mus musculus. Put plainly: Drug uptake in po dosed Balb/c mouse. Type of data set: ADME, organism-based. As to conditions: in vivo. The method in brief:
as §3

For data set [11], the species on record is Mus musculus. Put plainly: animal or person. As to conditions: Balb/c, po.
The test system of data set [12] is Mus musculus. The description is as §1. Type of data set: ADME, organism-based. Also on record: time < 8 hr, dose 1 mg/kg, route oral. As to conditions: in vivo, 8 h. An outline of the steps:
as §2

Consider 13 compounds from ChEMBL document CHEMBL4177746, “Discovery of orally efficacious RORγt inverse agonists. Part 2: Design, synthesis, and biological evaluation of novel tetrahydroisoquinoline derivatives” (Bioorg Med Chem, 2018).

The AUC(0-t) is exposure summed from dosing to a finite time, without extrapolation to infinity. Read a high AUC(0-t) as high exposure. For orientation: bioavailability means dose-corrected exposure relative to a reference, in per cent. A low value points to little systemic uptake. For the compound `COc1ccc2c(c1)CCN(C(=O)c1cc(O)no1)[C@H]2C(=O)Nc1cc(F)c([Si](C)(C)C)c(F)c1`, the AUC(0-t) at 8 h in data set [1] amounted to 200 ng·h/mL. Besides, the bioavailability in data set [2] turned out to be 11%.

The compound `COc1ccc2c(c1)CCN(C(=O)CCCC(N)=O)[C@H]2C(=O)Nc1cc(F)c([Si](C)(C)C)c(F)c1` showed an AUC(0-t) at 8 h in data set [1] of 92 ng·h/mL. Also, in data set [2], the bioavailability amounted to 14%.

Take `COc1ccc2c(c1)CCN(C(=O)CC(C)(O)CC(=O)O)[C@H]2C(=O)Nc1cc(F)c([Si](C)(C)C)c(F)c1` (stereo not given in full): in data set [1], the AUC(0-t) at 8 h was 159 ng·h/mL. In addition, the bioavailability in data set [2] was 34%.

As for `COc1ccc2c(c1)CCN(C(=O)CCCCC(=O)O)[C@H]2C(=O)Nc1cc(F)c([Si](C)(C)C)c(F)c1`, in data set [1], the AUC(0-t) at 8 h was 1030 ng·h/mL. Besides, the bioavailability in [2] is 84%.

The compound `COc1ccc2c(c1)CCN(C(=O)CC(C)CC(=O)O)[C@H]2C(=O)Nc1cc(F)c([Si](C)(C)C)c(F)c1` (stereo not given in full) showed an AUC(0-t) at 8 h in data set [1] of 2500 ng·h/mL. This compound had a bioavailability in data set [2] of 65%.

In the case of `COc1ccc2c(c1)CCN(C(=O)CC(C)(C)CC(=O)O)[C@H]2C(=O)Nc1cc(F)c([Si](C)(C)C)c(F)c1`, the exposure AUC(0-t) at 8 h in [1] was 2270 ng·h/mL. This compound also came in with a bioavailability in data set [2] of 40%.

On to `COc1ccc2c(c1)CCN(C(=O)CCC(=O)O)[C@H]2C(=O)Nc1cc(F)c([Si](C)(C)C)c(F)c1`, for which the AUC(0-t) at 8 h in [1] was found to be 2500 ng·h/mL. For the same compound, the bioavailability in data set [2] came to 51%.

On to `COc1ccc2c(c1)CCN(C(=O)/C=C/C(=O)O)[C@H]2C(=O)Nc1cc(F)c([Si](C)(C)C)c(F)c1`, for which the AUC(0-t) at 8 h in data set [1] worked out at 619 ng·h/mL. The compound further gave a bioavailability in [2] of 51%.

In data set [1], `COc1ccc([C@H](C(=O)Nc2cc(F)c([Si](C)(C)C)c(F)c2)N(C)C(=O)CCC(=O)O)cc1` came in with an exposure AUC(0-t) at 8 h of 162 ng·h/mL. Further, in data set [2], the bioavailability turned out to be 8.5%.

As usually defined, the Cmax is the peak of the concentration-time curve. By ED50 is commonly meant the dose that gives a 50% effect, or the effect in half of the subjects. Consider `COc1ccc2c(c1)CCN(C(=O)CCCC(=O)O)[C@H]2C(=O)Nc1cc(F)c([Si](C)(C)C)c(F)c1`, for which, in data set [1], the area under the curve AUC(0-t) at 8 h amounted to 6890 ng·h/mL. In data set [2], the bioavailability is 94%. For the same compound, in data set [3], the Activity result is listed as “Non-Toxic”. Also, the results for the Cmax in [4], in data set [5] and in data set [6] were 1630 ng/mL, 7720 ng/mL and 19000 ng/mL, respectively. Besides, the AUC(0-t) at 24 h in data set [7] was 10700 ng·h/mL; in data set [8], 48000 ng·h/mL; in [9], 159000 ng·h/mL. Also, the Drug uptake result in [10] is on record as “Dose-dependent effect”. For the same compound, the ED50 in data set [11] stood at 2.8 mg/kg.

For the compound `COc1ccc2c(c1)OCCN(C(=O)c1cc(O)no1)[C@H]2C(=O)Nc1cc(F)c([Si](C)(C)C)c(F)c1`, the AUC(0-t) at 8 h in [1] amounted to 29.5 ng·h/mL. Besides, in data set [2], the bioavailability was found to be 9%.

Usually AUC stands for concentration integrated over time. `COc1ccc([C@H](C(=O)Nc2cc(F)c([Si](C)(C)C)c(F)c2)N(C)C(=O)c2cc(O)no2)cc1` displayed an AUC in data set [12] of 374 ng·h/mL. In addition, the bioavailability in [2] stood at 18%.

Consider `COc1ccc2c(c1)CCN(C(=O)CC1SC(=O)NC1=O)[C@H]2C(=O)Nc1cc(F)c([Si](C)(C)C)c(F)c1` (stereo not given in full), for which the AUC(0-t) at 8 h in data set [1] was 120 ng·h/mL. This compound also had a bioavailability in data set [2] of 13%.
